Published values of several laboratories.
Each line is one published result; the experiments were not run side by side.
Target: Glycogen synthase kinase-3 alpha (GSK3A, Homo sapiens, UniProt P49840)

COc1cnc(Nc2cccc(S(N)(=O)=O)c2)nc1N1CCN(c2ccccc2)CC1
remaining binding (binding, competition with immobilised ligand; 1 µM): 99%

O=C(NCC1CCOCC1)c1n[nH]cc1NC(=O)c1c(F)cccc1F
remaining binding (binding, competition with immobilised ligand; 1 µM): 0%

COCCOc1nc(-c2ccc(Cl)nc2)nc2c1CN(C(=O)c1ncn3ccccc13)CC2
remaining binding (cell-free assay, competition with immobilised ligand; 0.1 µM): 100%

CCN1CCN(Cc2ccc(C(=O)Nc3ccc(C)c(Oc4ccc5c(c4)CC(=O)N5)c3)cc2C(F)(F)F)CC1
remaining binding (binding, competition with immobilised ligand; 1 µM): 100%

CN(CCCC(F)(F)F)c1nccc(-c2cnn3ncccc23)n1
remaining binding (binding; 1 µM): 100%

COc1ccc2c(O[C@@H]3C[C@H]4C(=O)N[C@]5(C(=O)O)CC5/C=C\CCCCC[C@H](NC(=O)OC5CCCC5)C(=O)N4C3)cc(-c3csc(NC(=O)C(C)C)n3)nc2c1C (stereo partly drawn)
remaining binding (cell-free assay, competition with immobilised ligand; 1 µM): 100%

C=CC(=O)N1CCC(C(=O)NCC(=O)N2CCN(c3nc(-c4cnc(N)nc4C(F)F)nc(N4CCOCC4)n3)CC2)CC1
remaining binding (binding, competition with immobilised ligand; 1 µM): 92%

CN(C)C(=O)Cn1cc(-c2nc([C@@](C)(c3ccc(-c4cnc(N)nc4)cc3)C3CC3)no2)cn1
remaining binding (cell-free assay, competition with immobilised ligand; 1 µM): 100%

C[C@H]1CCN(c2nccc(-c3cnn4ncccc34)n2)C1
remaining binding (binding; 1 µM): 85%

O=C(Nc1cccnn1)N1CCC(=Cc2cccc(Oc3ccc(C(F)(F)F)cn3)c2)CC1
remaining binding (cell-free assay, competition with immobilised ligand; 1 µM): 100%

Nc1ncc2c(n1)-c1c([nH]c3ccc(C#CC4CC4)cc13)CCCC2
remaining binding (binding, competition with immobilised ligand; 1 µM): 57%

O=C(NCCCN1CCOCC1)c1ccc(Nc2nccc(-c3cc4ccccc4s3)n2)cc1
remaining binding (binding, competition with immobilised ligand; 1 µM): 92%

c1cnn2ncc(-c3ccnc(N4CCC45COC5)n3)c2c1
remaining binding (binding; 1 µM): 100%

O=C(c1ccc(Nc2ncc(Cl)c(-c3cc4ccccc4s3)n2)cc1)N1CCC(N2CCCC2)CC1
remaining binding (binding, competition with immobilised ligand; 1 µM): 11%

COc1ccnn2ncc(-c3ccnc(N(C)C)n3)c12
remaining binding (binding; 1 µM): 96%

COc1ncc2cc3ccccc3nc2c1C#N
remaining binding (cell-free assay, competition with immobilised ligand; 5 µM): 94%

CC1CCCN1c1nccc(-c2cnn3ncccc23)n1 (stereo not drawn)
remaining binding (binding; 1 µM): 94%

O=C(NC[C@@H]1[C@H]2CN(C(=O)OCc3cc(C(F)(F)F)cc(C(F)(F)F)c3)C[C@@H]12)c1ccc2[nH]nnc2c1
remaining binding (cell-free assay, competition with immobilised ligand; 1 µM): 99%

N[C@@H]1CCN(c2nccc(-c3cnn4ncccc34)n2)C1
remaining binding (binding; 1 µM): 100%

Cc1nc(C2CCN(C(=O)c3ccc(OC(F)(F)F)cc3N)CC2)c2ncc(N3CCN(C)CC3)cc2n1
remaining binding (cell-free assay, competition with immobilised ligand; 1 µM): 85%

Cc1cnc(Nc2ccc(C(=O)N3CCC(N4CCCC4)CC3)cc2)nc1-c1cc2ccccc2s1
remaining binding (binding, competition with immobilised ligand; 1 µM): 43%
